ChEMBL document CHEMBL2203081 (Bioorg Med Chem Lett, 2012)
Activity calls are given as the source filed them. The rule behind the calls is not given here.

Tests used:
[1] = biological target: MAP kinase-activated protein kinase 2 (Homo sapiens) (UniProt P49137); assay: Inhibition of MAPKAPK2 assessed as residual activity at 10 uM relative to control
[2] = biological target: T1, Mitogen-activated protein kinase kinase kinase 7 (Homo sapiens) (UniProt O43318); assay: Inhibition of TAK1 assessed as residual activity at 1 uM
T1 sequence (whole entry): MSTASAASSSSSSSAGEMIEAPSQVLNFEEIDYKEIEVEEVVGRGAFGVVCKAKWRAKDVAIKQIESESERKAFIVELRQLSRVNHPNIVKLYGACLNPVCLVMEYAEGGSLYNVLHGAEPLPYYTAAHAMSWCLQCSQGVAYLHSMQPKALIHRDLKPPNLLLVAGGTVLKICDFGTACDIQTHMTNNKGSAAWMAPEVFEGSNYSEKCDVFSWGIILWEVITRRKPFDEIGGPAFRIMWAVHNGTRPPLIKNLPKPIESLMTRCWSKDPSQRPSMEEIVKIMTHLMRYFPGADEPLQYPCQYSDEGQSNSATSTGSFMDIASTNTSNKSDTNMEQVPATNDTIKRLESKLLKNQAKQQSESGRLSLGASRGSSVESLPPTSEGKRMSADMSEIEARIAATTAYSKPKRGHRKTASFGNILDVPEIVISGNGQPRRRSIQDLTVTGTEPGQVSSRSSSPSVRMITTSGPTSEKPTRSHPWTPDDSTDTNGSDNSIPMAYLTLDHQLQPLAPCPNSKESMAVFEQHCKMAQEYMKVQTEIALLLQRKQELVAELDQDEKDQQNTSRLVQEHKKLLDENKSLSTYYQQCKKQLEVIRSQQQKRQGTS

[3] = biological target: Mast/stem cell growth factor receptor Kit (Homo sapiens) (UniProt P10721); assay: Inhibition of KIT assessed as residual activity at 10 uM relative to control
[4] = biological target: T1, Mitogen-activated protein kinase kinase kinase 7 (Homo sapiens); assay: Inhibition of TAK1 assessed as residual activity at 10 uM
[5] = biological target: Serine/threonine-protein kinase PknB (Mycobacterium tuberculosis) (UniProt P9WI81); assay: Inhibition of Mycobacterium tuberculosis PKNB assessed as residual activity at 10 uM relative to control
[6] = biological target: High affinity nerve growth factor receptor (Homo sapiens) (UniProt P04629); assay: Inhibition of TrkA assessed as residual activity at 1 uM
[7] = biological target: Serine/threonine-protein kinase 24 (Homo sapiens) (UniProt Q9Y6E0); assay: Inhibition of MST3 assessed as residual activity at 10 uM relative to control
[8] = biological target: Cyclin-dependent kinase 11A (Homo sapiens) (UniProt Q9UQ88); assay: Inhibition of CDC2L2 assessed as residual activity at 10 uM relative to control
[9] = test system: Leucine-rich repeat serine/threonine-protein kinase 2 (Homo sapiens), Q5S007 [A2016T]; settings: HEK293, 1 to 3 uM
[10] = biological target: Mitogen-activated protein kinase 1 (Homo sapiens) (UniProt P28482); assay: Inhibition of ERK2 assessed as residual activity at 10 uM
In short: (§1)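 Radioactivity-based enzymatic activity assay of the named kinase, run as part of a 131-kinase specificity panel at the National Centre for Protein Kinase Profiling (Dundee). Residual activity was read at the stated single inhibitor concentration.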

[11] = biological target: Phosphatidylinositol 4-phosphate 3-kinase C2 domain-containing subunit beta (Homo sapiens) (UniProt O00750); assay: Inhibition of PIK3C2B assessed as residual activity at 10 uM relative to control
[12] = biological target: Insulin-like growth factor 1 receptor (Homo sapiens) (UniProt P08069); assay: Inhibition of IGF-1R assessed as residual activity at 10 uM; in short: as §1
[13] = biological target: Aurora kinase C (Homo sapiens) (UniProt Q9UQB9); assay: Inhibition of AURKC assessed as residual activity at 10 uM relative to control
[14] = biological target: Casein kinase I isoform alpha-like (Homo sapiens) (UniProt Q8N752); assay: Inhibition of CSNK1A1L assessed as residual activity at 10 uM relative to control
In short: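 Competition kinase-binding assay (KINOMEscan) across a non-redundant panel of 329 kinases beyond the radiometric panel; residual binding expressed relative to control.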

[15] = biological target: Ephrin type-B receptor 4 (Homo sapiens) (UniProt P54760); assay: Inhibition of EPH-B4 assessed as residual activity at 1 uM
In short: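 Standard radioactivity-based enzymatic kinase assays on a 131-kinase panel run by the Dundee profiling service; residual kinase activity recorded.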

[16] = biological target: Tyrosine-protein kinase Yes (Homo sapiens) (UniProt P07947); assay: Inhibition of YES1 assessed as residual activity at 1 uM
[17] = biological target: Angiopoietin-1 receptor (Homo sapiens) (UniProt Q02763); assay: Inhibition of TIE2 assessed as residual activity at 1 uM
[18] = biological target: Homeodomain-interacting protein kinase 4 (Homo sapiens) (UniProt Q8NE63); assay: Inhibition of HIPK4 assessed as residual activity at 10 uM relative to control
[19] = test system: Mast/stem cell growth factor receptor Kit (Homo sapiens), P10721 [V559D,T670I]; assay: Inhibition of KIT V559D,T670I mutant assessed as residual activity at 10 uM relative to control
[20] = biological target: Serine/threonine-protein kinase N2 (Homo sapiens) (UniProt Q16513); assay: Inhibition of PKN2 assessed as residual activity at 10 uM relative to control
[21] = biological target: Proto-oncogene tyrosine-protein kinase ROS (Homo sapiens) (UniProt P08922); assay: Inhibition of ROS1 assessed as residual activity at 10 uM relative to control
[22] = biological target: Cyclin-dependent kinase 2/cyclin A (Homo sapiens) (UniProt P24941+P20248+P78396); assay: Inhibition of CDK2-Cyclin A assessed as residual activity at 1 uM; format: protein-complex assay
[23] = biological target: Maternal embryonic leucine zipper kinase (Homo sapiens) (UniProt Q14680); assay: Inhibition of MELK assessed as residual activity at 1 uM
[24] = test system: Tyrosine-protein kinase ABL1 (Homo sapiens), P00519 [E255K]; assay: Inhibition of phosphorylated ABL1 E255K mutant assessed as residual activity at 10 uM relative to control
[25] = test system: Mast/stem cell growth factor receptor Kit (Homo sapiens), P10721 [V559D]; assay: Inhibition of KIT V559D mutant assessed as residual activity at 10 uM relative to control
[26] = biological target: Cyclin-dependent kinase 5 (Homo sapiens) (UniProt Q00535); assay: Inhibition of CDK5 assessed as residual activity at 10 uM relative to control
[27] = biological target: Insulin receptor-related protein (Homo sapiens) (UniProt P14616); assay: Inhibition of INSRR assessed as residual activity at 10 uM relative to control
[28] = biological target: MAP kinase-activated protein kinase 5 (Homo sapiens) (UniProt Q8IW41); assay: Inhibition of PRAK assessed as residual activity at 10 uM
Chain of MAP kinase-activated protein kinase 5 (Homo sapiens) (Q8IW41 whole entry): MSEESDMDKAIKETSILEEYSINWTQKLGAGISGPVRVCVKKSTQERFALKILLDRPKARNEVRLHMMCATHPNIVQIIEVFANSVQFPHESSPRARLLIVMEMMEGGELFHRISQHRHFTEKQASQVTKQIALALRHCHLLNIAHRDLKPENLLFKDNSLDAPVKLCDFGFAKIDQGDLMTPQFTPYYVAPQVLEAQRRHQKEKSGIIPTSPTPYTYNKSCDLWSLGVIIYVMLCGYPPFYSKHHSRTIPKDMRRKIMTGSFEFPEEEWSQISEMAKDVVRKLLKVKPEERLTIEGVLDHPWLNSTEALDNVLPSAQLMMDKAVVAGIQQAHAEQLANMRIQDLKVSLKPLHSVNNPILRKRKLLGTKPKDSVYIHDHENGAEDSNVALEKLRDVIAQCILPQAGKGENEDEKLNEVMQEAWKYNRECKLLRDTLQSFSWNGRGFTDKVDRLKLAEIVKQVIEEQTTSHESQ

Chain of Maternal embryonic leucine zipper kinase (Homo sapiens) (Q14680 whole entry, looked up): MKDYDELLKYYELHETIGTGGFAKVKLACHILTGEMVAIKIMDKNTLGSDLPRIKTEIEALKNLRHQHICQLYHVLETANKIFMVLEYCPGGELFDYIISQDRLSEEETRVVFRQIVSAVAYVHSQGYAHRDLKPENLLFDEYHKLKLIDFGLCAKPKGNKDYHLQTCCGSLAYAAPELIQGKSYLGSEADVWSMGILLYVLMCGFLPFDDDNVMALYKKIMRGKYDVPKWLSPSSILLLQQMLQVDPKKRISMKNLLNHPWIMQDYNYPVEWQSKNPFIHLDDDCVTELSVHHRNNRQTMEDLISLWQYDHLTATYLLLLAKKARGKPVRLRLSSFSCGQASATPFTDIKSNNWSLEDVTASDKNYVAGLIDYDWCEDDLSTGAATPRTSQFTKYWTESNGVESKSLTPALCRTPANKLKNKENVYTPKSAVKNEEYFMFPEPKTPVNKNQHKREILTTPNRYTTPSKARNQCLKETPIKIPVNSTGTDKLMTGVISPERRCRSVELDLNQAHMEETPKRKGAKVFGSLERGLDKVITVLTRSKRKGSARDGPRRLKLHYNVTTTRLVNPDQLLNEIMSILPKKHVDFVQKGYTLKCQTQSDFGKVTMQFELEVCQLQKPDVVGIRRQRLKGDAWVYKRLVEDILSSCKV
Chain of Serine/threonine-protein kinase 24 (Homo sapiens) (Q9Y6E0 whole entry, looked up): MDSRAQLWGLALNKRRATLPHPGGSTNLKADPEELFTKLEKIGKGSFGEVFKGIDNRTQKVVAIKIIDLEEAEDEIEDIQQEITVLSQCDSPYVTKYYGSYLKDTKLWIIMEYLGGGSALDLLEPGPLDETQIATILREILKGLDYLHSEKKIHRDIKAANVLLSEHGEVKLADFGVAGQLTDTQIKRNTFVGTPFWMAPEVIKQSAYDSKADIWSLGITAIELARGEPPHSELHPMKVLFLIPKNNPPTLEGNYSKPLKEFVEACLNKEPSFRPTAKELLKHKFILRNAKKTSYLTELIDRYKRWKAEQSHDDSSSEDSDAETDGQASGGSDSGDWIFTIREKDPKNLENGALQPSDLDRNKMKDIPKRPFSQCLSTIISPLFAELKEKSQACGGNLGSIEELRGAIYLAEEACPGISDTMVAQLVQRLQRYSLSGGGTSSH
Chain of Insulin receptor-related protein (Homo sapiens) (P14616 27-742 limits assumed): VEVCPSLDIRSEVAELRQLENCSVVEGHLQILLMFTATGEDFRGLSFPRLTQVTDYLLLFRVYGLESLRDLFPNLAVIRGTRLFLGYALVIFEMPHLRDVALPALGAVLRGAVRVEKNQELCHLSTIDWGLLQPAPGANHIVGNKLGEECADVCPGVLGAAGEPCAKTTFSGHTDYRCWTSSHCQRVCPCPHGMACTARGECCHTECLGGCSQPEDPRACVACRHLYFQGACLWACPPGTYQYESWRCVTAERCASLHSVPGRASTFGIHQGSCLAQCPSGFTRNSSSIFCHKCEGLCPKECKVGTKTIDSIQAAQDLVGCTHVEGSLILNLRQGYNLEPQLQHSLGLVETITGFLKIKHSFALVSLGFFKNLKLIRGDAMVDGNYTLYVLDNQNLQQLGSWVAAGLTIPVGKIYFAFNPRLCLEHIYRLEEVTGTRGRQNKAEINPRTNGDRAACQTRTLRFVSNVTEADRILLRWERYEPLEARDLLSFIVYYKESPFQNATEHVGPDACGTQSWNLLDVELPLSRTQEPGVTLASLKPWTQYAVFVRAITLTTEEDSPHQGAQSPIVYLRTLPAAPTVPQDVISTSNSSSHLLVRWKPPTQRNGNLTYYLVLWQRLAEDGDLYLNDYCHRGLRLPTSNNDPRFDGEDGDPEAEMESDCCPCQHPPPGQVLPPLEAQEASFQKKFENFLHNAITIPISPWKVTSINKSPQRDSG
Chain of Insulin receptor-related protein (Homo sapiens) (P14616 747-1297 limits assumed): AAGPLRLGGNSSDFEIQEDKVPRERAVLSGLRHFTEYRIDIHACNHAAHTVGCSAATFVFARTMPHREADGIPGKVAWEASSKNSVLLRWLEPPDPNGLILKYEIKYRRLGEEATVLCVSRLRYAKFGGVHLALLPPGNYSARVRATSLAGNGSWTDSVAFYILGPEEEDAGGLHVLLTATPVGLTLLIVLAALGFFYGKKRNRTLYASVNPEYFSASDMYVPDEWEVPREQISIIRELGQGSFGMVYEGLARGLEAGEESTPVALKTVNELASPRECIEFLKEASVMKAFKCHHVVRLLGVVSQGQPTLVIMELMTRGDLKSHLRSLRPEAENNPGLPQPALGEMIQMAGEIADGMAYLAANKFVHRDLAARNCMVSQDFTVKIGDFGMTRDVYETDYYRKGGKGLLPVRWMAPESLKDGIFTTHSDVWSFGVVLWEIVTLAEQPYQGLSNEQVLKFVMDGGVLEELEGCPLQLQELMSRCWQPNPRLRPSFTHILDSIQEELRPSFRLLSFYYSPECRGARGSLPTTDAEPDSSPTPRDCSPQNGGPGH
Chain of Casein kinase I isoform alpha-like (Homo sapiens) (Q8N752 whole entry, canonical isoform): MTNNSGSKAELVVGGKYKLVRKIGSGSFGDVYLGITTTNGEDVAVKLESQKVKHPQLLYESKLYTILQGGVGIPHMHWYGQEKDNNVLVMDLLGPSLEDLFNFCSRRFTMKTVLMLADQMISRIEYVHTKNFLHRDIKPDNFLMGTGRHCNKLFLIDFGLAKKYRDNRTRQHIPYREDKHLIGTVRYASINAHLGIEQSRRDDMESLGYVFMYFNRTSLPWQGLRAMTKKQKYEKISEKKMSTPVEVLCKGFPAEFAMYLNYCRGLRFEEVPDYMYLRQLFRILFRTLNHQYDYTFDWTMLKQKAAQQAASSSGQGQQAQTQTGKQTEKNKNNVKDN
Chain of Mast/stem cell growth factor receptor Kit (Homo sapiens), P10721 [V559D] (P10721 whole entry V559D): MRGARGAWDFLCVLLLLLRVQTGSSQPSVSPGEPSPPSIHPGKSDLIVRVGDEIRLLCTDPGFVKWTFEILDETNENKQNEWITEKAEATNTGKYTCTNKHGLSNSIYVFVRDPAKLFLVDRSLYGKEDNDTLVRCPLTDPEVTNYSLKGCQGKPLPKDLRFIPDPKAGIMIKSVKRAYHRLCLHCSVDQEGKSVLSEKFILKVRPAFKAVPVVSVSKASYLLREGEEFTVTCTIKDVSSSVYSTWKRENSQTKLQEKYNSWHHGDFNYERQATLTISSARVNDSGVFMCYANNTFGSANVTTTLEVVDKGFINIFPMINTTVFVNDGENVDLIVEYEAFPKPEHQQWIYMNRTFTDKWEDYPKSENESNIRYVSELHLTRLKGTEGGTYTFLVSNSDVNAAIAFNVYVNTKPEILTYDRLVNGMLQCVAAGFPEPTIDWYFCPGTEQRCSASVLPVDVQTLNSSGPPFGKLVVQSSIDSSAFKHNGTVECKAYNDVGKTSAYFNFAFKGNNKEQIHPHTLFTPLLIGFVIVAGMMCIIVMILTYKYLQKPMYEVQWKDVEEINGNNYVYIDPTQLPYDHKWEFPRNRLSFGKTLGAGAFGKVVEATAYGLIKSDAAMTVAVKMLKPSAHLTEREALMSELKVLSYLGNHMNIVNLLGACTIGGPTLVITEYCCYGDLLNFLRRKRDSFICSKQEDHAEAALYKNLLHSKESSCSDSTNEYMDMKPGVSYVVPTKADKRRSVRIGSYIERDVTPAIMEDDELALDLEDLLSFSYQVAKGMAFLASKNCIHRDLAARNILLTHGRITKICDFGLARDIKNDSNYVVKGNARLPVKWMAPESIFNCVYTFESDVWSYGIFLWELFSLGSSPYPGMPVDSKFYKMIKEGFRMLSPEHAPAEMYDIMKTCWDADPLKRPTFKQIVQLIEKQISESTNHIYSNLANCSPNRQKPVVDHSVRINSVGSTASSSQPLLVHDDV
Chain of Mast/stem cell growth factor receptor Kit (Homo sapiens), P10721 [V559D,T670I] (P10721 whole entry V559D/T670I): as the sequence (P10721 whole entry V559D) above, with T670I counted along it
Chain of Tyrosine-protein kinase Yes (Homo sapiens) (P07947 2-543 limits assumed): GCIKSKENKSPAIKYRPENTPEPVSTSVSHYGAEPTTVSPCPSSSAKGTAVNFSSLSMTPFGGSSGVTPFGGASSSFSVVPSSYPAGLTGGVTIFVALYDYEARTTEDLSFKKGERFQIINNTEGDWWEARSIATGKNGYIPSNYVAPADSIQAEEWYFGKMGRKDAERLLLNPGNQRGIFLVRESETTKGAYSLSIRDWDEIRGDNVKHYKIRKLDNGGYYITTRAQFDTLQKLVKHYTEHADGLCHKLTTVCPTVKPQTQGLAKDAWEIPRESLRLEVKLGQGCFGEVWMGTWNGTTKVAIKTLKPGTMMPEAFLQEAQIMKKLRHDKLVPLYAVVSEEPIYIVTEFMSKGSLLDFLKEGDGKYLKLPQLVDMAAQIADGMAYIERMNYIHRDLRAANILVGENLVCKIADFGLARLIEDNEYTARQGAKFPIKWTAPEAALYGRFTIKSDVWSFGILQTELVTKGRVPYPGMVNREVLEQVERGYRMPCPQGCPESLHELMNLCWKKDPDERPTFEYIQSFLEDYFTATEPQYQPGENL
Chain of Mast/stem cell growth factor receptor Kit (Homo sapiens) (P10721 whole entry): as the sequence (P10721 whole entry V559D) above, with D559V counted along it

Compound: O=C(Nc1cccnc1)c1cc(-c2ccnc(F)c2)ccc1OCc1ccccc1
- Activity [1]: 74%
- Activity [2]: 108%
- Activity [3]: 39%
- Activity [4]: 101%
- Activity [5]: 72%
- Activity [6]: 80%
- Activity [7]: 63%
- Activity [8]: 63%
- inhibition [9]: Active
- Activity [10]: 115%
- Activity [11]: 42%
- Activity [12]: 117%
- Activity [13]: 75%
- Activity [14]: 40%
- Activity [15]: 118%
- Activity [16]: 120%
- Activity [17]: 119%
- Activity [18]: 80%
- Activity [19]: 52%
- Activity [20]: 20%
- Activity [21]: 73%
- Activity [22]: 113%
- Activity [23]: 102%
- Activity [24]: 75%
- Activity [25]: 70%
- Activity [26]: 70%
- Activity [27]: 71%
- Activity [28]: 114%
